Data as given in ChEMBL document CHEMBL1158558, “Design of potential reverse transcriptase inhibitor containing Isatin nucleus using molecular modeling studies” (Bioorg Med Chem, 2010).

What follows are compounds tested against Human immunodeficiency virus type 1 reverse transcriptase (Human immunodeficiency virus 1) (UniProt Q72547) (assay: Inhibition of HIV1 RT after 1 hr by ELISA relative to control). Settings: concentration not given here.
Design: concentration or dose not given beside the values
In short: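 RT inhibitors, diluted in lysis buffer, were mixed with reaction mixture and incubated 1 h at 37 °C. Samples were then transferred to microplate modules for 1 h at 37 °C and washed. Anti-DIG-POD (200 mU/ml) was added for 1 h at 37 °C, then washed again. ABTS substrate was developed at 15–25 °C for 10–30 min, and absorbance was read at 405 nm.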

inhibition [%]	SMILES
90.9	Cc1ccc2c(c1)/C(=N/n1cnnc1)C(=O)N2CN1CCNCC1
84.1	Cc1ccc2c(c1)/C(=N/n1cnnc1)C(=O)N2CN1CCOCC1

Continued, compound first:

SMILES	inhibition [%]
Cc1ccc2c(c1)/C(=N/n1cnnc1)C(=O)N2CN1CCCCC1	89
Cc1ccc2c(c1)/C(=N/n1cnnc1)C(=O)N2CN(C)C	69.1
CNc1ccc(CN2C(=O)/C(=N\n3cnnc3)c3cc(C)ccc32)cc1	0
